RGS4 pot = RGS4 potentiation or activation | HEK293 M3R/inducible RGS4, carbachol calcium flux Fluo4; active compounds read low | B-score at 10 µM | hit rate 0.92% among 310,000 | AID 463111;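 active = B-score of the integrated calcium signal more than 4 SD below the library mean, with starting fluorescence not abnormally high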;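 note: negative B-score means reduced calcium response which marks RGS4 activation or potentiation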
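test system = HEK293 cells with stable M3R and inducible RGS4 | schedule = recording 10 s baseline at 1 Hz, 100 s post-agonist | technique = Fluo4-AM (2 µM) calcium-flux fluorescence, kinetic read | measure = Agonist-evoked peak-minus-minimum fluorescence over baseline, integrated ratio, B score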
MrgX1 allo act = human MrgX1 positive allosteric modulation, primary screen. Q96LB2. MrgX1-HEK293, Fluo-4 calcium flux, FDSS; active compounds read high. B-score at 10 µM. hit rate 0.63% among 310,000. AID 588675;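 active = plate-corrected calcium response at least 3 library SD above typical, normal starting fluorescence, not activating the receptor alone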;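 note: compound read alongside a low EC10 to EC30 dose of BAM8-22 agonist; peak minus trough fluorescence over baseline measured at the second addition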
Target sequence (Q96LB2 whole entry, looked up): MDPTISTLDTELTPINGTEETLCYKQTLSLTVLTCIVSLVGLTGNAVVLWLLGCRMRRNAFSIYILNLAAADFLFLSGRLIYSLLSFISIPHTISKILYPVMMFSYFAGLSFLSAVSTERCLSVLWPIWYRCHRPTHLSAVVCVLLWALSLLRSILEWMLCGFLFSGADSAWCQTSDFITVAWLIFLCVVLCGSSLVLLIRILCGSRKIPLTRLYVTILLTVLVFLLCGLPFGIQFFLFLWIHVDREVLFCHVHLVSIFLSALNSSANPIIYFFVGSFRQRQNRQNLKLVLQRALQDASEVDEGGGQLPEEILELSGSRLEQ
MrgX1 antag = human MrgX1 receptor antagonism, primary screen; Q96LB2; MRGX1-HEK293 calcium flux, Fluo-4, BAM8-22 antagonism; active compounds read low; B-score at 10 µM; hit rate 1.3% among 310,000;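 active = calcium-response B-score plate-corrected more than 3 library SD below zero, starting fluorescence within 5 deviations, no agonist response on first addition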;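 note: peak minus trough fluorescence over baseline after final BAM8-22 challenge near maximal dose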
MrgX1 agonist = human MrgX1 receptor agonism, primary screen. hit rate 0.44% among 310,000. MrgX1-HEK293 cells, Fluo-4 calcium fluorescence, agonist mode; active compounds read high. B-score at 10 µM. AID 588627;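 active = calcium response B-score plate-corrected fluorescence ratio at least 3 library SD, with starting fluorescence B-score inside 5 SD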
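Test system: HEK293 cells stably expressing human MrgX1 receptor; amount: 15,000 cells per well; doses: compound delivered in addition one of three; times: overnight plating before 1 h dye loading; detection: Fluo-4 NW calcium-flux fluorescence, kinetic read; read-out basis: B-scored fluorescence response ratio; controls: positive and negative controls per plate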
RGS4 block = inhibitors of human RGS4 | B-score at 10 µM | AID 463165 | hit rate 0.45% among 310,000 | HEK293 M3R/RGS4 inducible, Fluo-4 calcium flux; active compounds read high; triggered by carbachol at its EC20 | P49798;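 active = B-score, a plate-corrected calcium signal, over three deviations above library mean, with baseline fluorescence within five deviations of library mean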;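 note: RGS4 expression induced by doxycycline in cells with stable M3 receptor; B-score is computed from the integrated fluorescence ratio over baseline after carbachol; higher B-score means a larger calcium signal and so more RGS4 inhibition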
Target sequence (P49798 whole entry, looked up): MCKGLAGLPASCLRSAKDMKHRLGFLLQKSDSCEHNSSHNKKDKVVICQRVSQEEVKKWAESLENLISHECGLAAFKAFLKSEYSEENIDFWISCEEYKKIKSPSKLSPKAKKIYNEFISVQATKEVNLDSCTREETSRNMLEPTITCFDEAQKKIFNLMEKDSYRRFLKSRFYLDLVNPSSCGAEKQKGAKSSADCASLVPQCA
RGS4 act valid = confirmation of RGS4 activators | inhibition, % at 10 µM | HEK293 M3R/RGS4 inducible, carbachol calcium flux Fluo4 | shares compounds with RGS4 pot | hit rate 89% among 1,100;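 active = inhibition above 3 SD of the buffer control wells, cut at about 41% in these data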;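 note: signal is the integrated peak-minus-minimum Fluo4 fluorescence over baseline ratio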
RGS4 act ctr = activity in cells without induced RGS4 expression; shares compounds with RGS4 pot; HEK293 M3R non-induced RGS4, Fluo4 calcium flux; after carbachol challenge at its EC90; inhibition, % at 10 µM; hit rate 82% among 1,100; AID 602283;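 active = inhibition exceeding 3 SD of buffer-only control wells, cut at about 26% in these data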;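 note: percent drop in integrated peak-minus-baseline over baseline Fluo4 ratio after carbachol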
* marks the source's active call; other numbers are inactive results; i = inactive; . = no result shown. An excerpt weighted towards active compounds, which were near 3.5% of everything screened.

SMILES	RGS4 pot	MrgX1 allo act	MrgX1 antag	MrgX1 agonist	RGS4 block	RGS4 act valid	RGS4 act ctr
COc1ccc(N(CC(=O)NCCSc2ccc(C)cc2)S(=O)(=O)c2ccccc2)c(OC)c1	-12*	i	i	i	i	73*	0
CC1CCCCN1CC(=O)Nc1ccc(Oc2ccccc2)cc1 (stereo unspecified)	-9.1*	i	i	i	i	93*	87*
O=C1NC(=Nc2ccccc2Cl)S/C1=C\c1ccc(C(=O)O)cc1	i	i	i	i	i	.	.
CC(C(=O)NCC1(c2ccccc2)CCCC1)N1CCCC1 (stereo unspecified)	-7.9*	i	i	i	i	64*	84*
Cc1ccc(-c2nnc(OCc3cccnc3)c3ccccc23)cc1	i	i	i	i	i	.	.
CCCCCCC(=O)Nc1ccc(Br)cn1	i	i	i	i	i	.	.
O=C(NCCc1ccccc1)c1cnc2n(c1=O)CCS2	i	i	i	i	i	.	.
COCCN(C(=O)Nc1ccccc1OC)c1nc2ccccc2s1	-7.7*	i	i	i	i	92*	91*
COCCn1c(-c2ccc(Br)cc2)nc2oc3cc(OC)ccc3c(=O)c2c1=O	-8.3*	i	i	i	i	0	0
CC(C)(c1ccccc1)c1ccc(OCCn2cnc3ccccc3c2=O)cc1	-8.8*	i	i	i	i	90*	58*
COc1ccc(NC(=O)c2ccccc2NC(=O)c2ccco2)c(OC)c1	i	i	i	i	i	.	.
COc1ccc(CCNC(=S)N2CCC(Cc3ccccc3)CC2)cc1OC	i	i	i	i	i	.	.
CN(C)CCCNC(=O)c1ccc(-c2nc(-c3ccc(Cl)cc3)cs2)cc1	-8.2*	i	i	i	i	96*	98*
CSC1=NCCN1C(=O)COc1ccc2ccccc2c1	-9.5*	i	i	i	i	0	0
COc1ccc(OC(=O)COc2cccc(C)c2)cc1	i	i	i	i	i	.	.
CC1CCN(CCCCOc2ccccc2-c2ccccc2)CC1	-8.4*	i	i	i	i	72*	84*
O=C(CCN1C(=O)/C(=C/C=C/c2ccccc2)SC1=S)Nc1nc2ccccc2s1	i	i	i	i	i	.	.
CN(Cc1ccccc1O)CC1CCCN(CCc2ccc(Cl)cc2)C1 (stereo unspecified)	-10*	i	i	i	i	94*	73*
CCCCNC(=O)N(O)C1N(CCCC)C(=O)N(CC(=O)OC)C1(C)C (stereo unspecified)	i	i	i	i	i	.	.
C/C(=N\NC(=O)c1ccc(CN2CCc3ccccc3C2)cc1)c1ccccc1O	-14*	i	-5*	i	i	94*	96*
CCCC(O)(CCN1CCOCC1)c1ccc(Br)cc1 (stereo unspecified)	-9*	i	i	i	i	91*	78*
CN1CCN(c2nc(-c3cccs3)cc(C(F)(F)F)n2)CC1	-8.7*	i	i	i	i	92*	38*
COc1ccc(NC(=O)CSc2nnc(CCC(=O)Nc3ccc(C)c(Cl)c3)n2C)cc1	i	i	i	i	i	.	.
CCCCn1c(N)c(N(CCOC)C(=O)c2cc(C)oc2C)c(=O)[nH]c1=O	i	i	i	i	i	.	.
CCCC1Oc2ccccc2C(=O)N(CC(=O)c2ccc3c(c2)OCCO3)C1=O (stereo unspecified)	-9*	i	i	i	i	58*	0
SMILES	RGS4 pot	MrgX1 allo act	MrgX1 antag	MrgX1 agonist	RGS4 block	RGS4 act valid	RGS4 act ctr
O=C(Nc1ccc(Cl)c([N+](=O)[O-])c1)C(Sc1ccccc1)c1ccccc1 (stereo unspecified)	-8.6*	i	i	i	i	.	.
COCCNC(=O)c1ccc(CN2CCc3ccccc3C2)cc1	i	i	i	i	i	.	.
CCc1ccc(OCC(=O)N2CCN=C2c2ccccc2)cc1	-8.6*	i	i	i	i	0	0
N#Cc1ccccc1Sc1ccccc1C(=O)NCC(c1ccco1)N1CCCC1 (stereo unspecified)	-7.9*	i	i	i	i	65*	29*
COc1cccc(OC)c1OCCNCC1CSc2ccccc2O1 (stereo unspecified)	-8.1*	i	i	i	i	0	0
O=C(CCNC(=O)c1ccc(Br)cc1)NCC1COc2ccccc2O1 (stereo unspecified)	i	i	i	i	i	.	.
O=C(CN1CCN(Cc2ccccc2)CC1)Nc1ccccc1	i	i	i	i	i	.	.
Cc1c(CC(=O)N2CCC(C(N)=O)CC2)c(=O)oc2cc3c(cc12)CCC1(CCCCC1)O3	-8.9*	i	i	i	i	92*	78*
CC1CCCC(C)N1C(=O)COC(=O)Cc1ccc(Cl)cc1 (stereo unspecified)	i	i	i	i	i	.	.
Nc1nonc1C(=O)NCCNCc1cc(Br)ccc1OCc1ccccc1F	i	i	i	i	i	.	.
CCCOc1ccc(/C(O)=C2\C(=O)C(=O)N(c3ccccn3)C2c2ccccc2F)cc1C (stereo unspecified)	i	i	i	i	i	.	.
O=C(NCc1ccccc1)c1ccc(C2SCC(=O)N2Cc2ccccc2)cc1 (stereo unspecified)	-7.9*	i	i	i	i	88*	55*
CCC(CC)C(=O)Nc1cccc(C(=O)N2CCCCCC2)c1	i	i	i	i	i	.	.
